Assays:
[1] = target: T1, Angiotensin II receptor (AT-1) type-1 (Rattus norvegicus, UniProt P29089+P25095); assay: Displacement of [125I]Sar1,Ile8-Ang2 from AT1 receptor in rat hepatic membrane; assay type: cell membranes, Liver
T1 sequence (P29089 whole entry): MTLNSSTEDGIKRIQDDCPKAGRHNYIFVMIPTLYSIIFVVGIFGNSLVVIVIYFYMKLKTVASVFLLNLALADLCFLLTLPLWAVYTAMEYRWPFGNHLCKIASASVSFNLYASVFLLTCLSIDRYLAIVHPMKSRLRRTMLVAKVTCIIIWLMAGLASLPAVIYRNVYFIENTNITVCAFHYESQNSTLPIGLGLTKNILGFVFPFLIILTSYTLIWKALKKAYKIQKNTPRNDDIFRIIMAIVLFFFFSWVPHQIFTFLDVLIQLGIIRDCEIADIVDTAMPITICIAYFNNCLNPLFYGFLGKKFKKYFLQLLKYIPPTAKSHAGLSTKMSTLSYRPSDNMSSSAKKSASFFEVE
T1 sequence (P25095 whole entry): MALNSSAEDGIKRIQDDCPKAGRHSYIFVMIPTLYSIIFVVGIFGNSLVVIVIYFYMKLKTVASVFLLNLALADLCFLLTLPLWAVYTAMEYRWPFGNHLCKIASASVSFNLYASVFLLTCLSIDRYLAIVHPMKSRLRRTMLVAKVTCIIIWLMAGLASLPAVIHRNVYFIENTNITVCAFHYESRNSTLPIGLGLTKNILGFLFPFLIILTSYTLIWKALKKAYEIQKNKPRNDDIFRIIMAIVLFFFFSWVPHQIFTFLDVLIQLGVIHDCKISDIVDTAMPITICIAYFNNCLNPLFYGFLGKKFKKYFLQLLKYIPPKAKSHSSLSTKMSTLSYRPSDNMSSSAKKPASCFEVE
Procedure, shortened: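 Rat liver membranes from male Wistar rats, prepared by differential centrifugation (750g, then 50 000g), 25 µg protein per well in 50 mM Tris-HCl, 100 mM NaCl, 10 mM MgCl₂, 1 mM EDTA, bacitracin, PMSF, 0.1% BSA, pH 7.4. Nonspecific binding defined with 1 µM Ang II. Filtration read-out. IC50 given as mean ± SEM of three determinations.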

[2] = Apparent permeability from apical to basolateral side of Caco-2 cell; assay type: ADME, cell-based; settings: human
Procedure, shortened: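 Caco-2 cells grown in DMEM with 10% FBS on polycarbonate supports, 15-21 days at 37 °C. Compound dosed apically at 10-100 µM final in HBSS with 1% DMSO, at 37 °C, apical-to-basolateral direction. Monolayer integrity checked by [¹⁴C]mannitol permeability. Transported compound measured by HPLC-MS; Papp calculated by equation.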

[3] = target: T2, Type-1 angiotensin II receptor (Oryctolagus cuniculus, UniProt P34976); assay: Antagonist activity against AT1 receptor assessed as inhibition of Ang2-induced rabbit aortic strip contraction; assay type: functional
T2 sequence (P34976 whole entry): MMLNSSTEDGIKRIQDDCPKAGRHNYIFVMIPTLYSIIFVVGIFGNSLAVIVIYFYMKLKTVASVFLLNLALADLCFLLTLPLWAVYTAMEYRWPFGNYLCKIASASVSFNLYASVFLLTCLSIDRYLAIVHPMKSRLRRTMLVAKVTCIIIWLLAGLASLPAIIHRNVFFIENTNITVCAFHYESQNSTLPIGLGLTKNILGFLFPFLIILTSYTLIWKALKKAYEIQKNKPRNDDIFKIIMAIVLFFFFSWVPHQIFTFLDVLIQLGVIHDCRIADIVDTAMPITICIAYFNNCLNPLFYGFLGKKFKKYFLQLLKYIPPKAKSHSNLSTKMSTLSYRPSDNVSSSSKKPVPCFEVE
Procedure, shortened: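 Rabbit aortic strips equilibrated 1 h, washed every 10 min. An Ang II cumulative curve was run, then 30 min washout. Antagonist or vehicle applied for 60 min before a submaximal (70-80%) Ang II challenge, 5 nM in controls. One antagonist concentration per tissue. Response read as % inhibition of contraction; IC50 derived from the regression line.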

[4] = AUC in Sprague-Dawley rat at 3 mg/kg, iv; assay type: ADME, organism-based; design: dose 3 mg/kg, route intravenous; settings: plasma
Procedure, shortened: (§1)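 Fasted Sprague-Dawley rats, 250-300 g, dosed orally or by tail-vein injection. Blood sampled at selected times and plasma analysed by HPLC. t1/2 (terminal), AUC, observed Cmax and tmax calculated from plasma concentration-time data.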

[5] = AUC in Sprague-Dawley rat at 30 mg/kg, po; assay type: ADME, organism-based; design: dose 30 mg/kg, route oral; settings: plasma
Procedure, shortened: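 Fasted Sprague-Dawley rats (250-300 g) given compound orally; blood sampled at selected times after dosing, plasma analysed by HPLC, and area under the plasma concentration-time curve calculated.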

[6] = Terminal half life in Sprague-Dawley rat at 3 mg/kg, iv; assay type: ADME, organism-based; design: dose 3 mg/kg, route intravenous; settings: in vivo, read-out: beta t1/2 (converted); procedure, shortened: as §1
[7] = Terminal half life in Sprague-Dawley rat at 30 mg/kg, po; assay type: ADME, organism-based; design: dose 30 mg/kg, route oral; settings: in vivo, read-out: beta t1/2 (converted); procedure, shortened: as §1
[8] = Cmax in Sprague-Dawley rat at 30 mg/kg, po; assay type: ADME, organism-based; design: dose 30 mg/kg, route oral; settings: in vivo; procedure, shortened: as §1
[9] = Tmax in Sprague-Dawley rat at 30 mg/kg, po; assay type: ADME, organism-based; design: dose 30 mg/kg, route oral; settings: in vivo; procedure, shortened: as §1
[10] = Oral bioavailability in Sprague-Dawley rat at 30 mg/kg, po; assay type: ADME, organism-based; settings: in vivo; procedure, shortened: as §1
[11] = Oral bioavailability in Sprague-Dawley rat at 10 mg/kg, po; settings: in vivo

Question: Which IC50 [1] does the source give for `CCCCc1nc2c(C)cc(C)nc2n1Cc1ccc(-c2c(C(=O)O)n(C)c(=O)c3ccccc23)cc1` here?
Answer: 6.2 nM

Question: And the Papp A→B [2]?
Answer: 0.01 ×10⁻⁶ cm/s

Question: Which IC50 [1] does the source give for `CCc1nc2c(C)cc(C)nc2n1Cc1ccc(-c2c(-c3nn[nH]n3)cnc3ccccc23)cc1` here?
Answer: 6.9 nM

Question: What about the IC50 [3] of the same molecule?
Answer: 8.9 nM

Question: And the Papp A→B [2]?
Answer: 0.1 ×10⁻⁶ cm/s

Question: What about the AUC [4] of the same molecule?
Answer: 890 ng·h/mL

Question: And the AUC [5]?
Answer: 4400 ng·h/mL

Question: What about the half-life [6] of the same molecule?
Answer: 40.8 min

Question: What about the half-life [7] of the same molecule?
Answer: 60 min

Question: What about the Cmax [8] of the same molecule?
Answer: 4200 ng/mL

Question: And the Tmax [9]?
Answer: 30 min

Question: And the bioavailability [10]?
Answer: 49%

Question: Which results are given for `CCCc1nc2c(C)cc(C)nc2n1Cc1ccc(-c2c(C(=O)O)c(N)nc3ccccc23)cc1`?
Answer: IC50 [1]: 4.2 nM; IC50 [3]: 3.3 nM; AUC [4]: 520 ng·h/mL; half-life [6]: 16.8 min

Question: Which IC50 [1] does the source give for `C=C1C(C(=O)O)=C(c2ccc(Cn3c(CCC)nc4c(C)cc(C)nc43)cc2)c2ccccc21` here?
Answer: 60 nM

Question: With `CCCc1nc2c(C)cc(C)nc2n1Cc1ccc(C2=C(C(=O)NS(=O)(=O)c3ccccc3)C(=O)c3ccccc32)cc1` as the molecule, how does the IC50 [1] read?
Answer: 131 nM

Question: Which IC50 [1] does the source give for `CCCc1nc2c(C)cc(C)nc2n1Cc1ccc(C2C(C(=O)O)=C(C)c3ccccc32)cc1` (configuration not stated) here?
Answer: 47 nM

Question: With `CCCc1nc2c(C)cc(C)nc2n1Cc1ccc(C2(CC(=O)O)CC(=O)c3ccccc32)cc1` (configuration not stated) as the molecule, how does the IC50 [1] read?
Answer: 139 nM

Question: With `CCc1nc2c(C)cc(C)nc2n1Cc1ccc(-c2c(C(=O)O)n(C)c(=O)c3ccccc23)cc1` as the molecule, how does the IC50 [1] read?
Answer: 5.2 nM

Question: What about the IC50 [3] of the same molecule?
Answer: 4.6 nM

Question: And the Papp A→B [2]?
Answer: 0.03 ×10⁻⁶ cm/s

Question: And the AUC [4]?
Answer: 630 ng·h/mL

Question: And the half-life [6]?
Answer: 13.2 min

Question: And the bioavailability [11]?
Answer: 0%

Question: Which IC50 [1] does the source give for `CCCc1nc2c(C)cc(C)nc2n1Cc1ccc(-c2c(C(=O)O)n(C)c(=O)c3ccccc23)cc1` here?
Answer: 5.7 nM

Question: What does the source list for `CCCc1nc2c(C)cc(C)nc2n1Cc1ccc(-c2c(C(=O)O)c(Cl)nc3ccccc23)cc1`?
Answer: IC50 [1]: 7.7 nM; AUC [4]: 340 ng·h/mL; half-life [6]: 18 min

Question: For `CCCc1nc2c(C)cc(C)nc2n1Cc1ccc(C2(C(C(=O)O)C(=O)O)CC(=O)c3ccccc32)cc1` (configuration not stated), which IC50 [1] is on record?
Answer: 55 nM

Question: For `CCCc1nc2c(C)cc(C)nc2n1Cc1ccc(C2=C(C(=O)O)C(C)(O)c3ccccc32)cc1` (configuration not stated), which IC50 [1] is on record?
Answer: 11 nM

Question: And the IC50 [3]?
Answer: 33 nM

Question: With `CCCc1nc2c(C)cc(C)nc2n1Cc1ccc(C2=C(C(=O)O)C(O)(CC)c3ccccc32)cc1` (configuration not stated) as the molecule, how does the IC50 [1] read?
Answer: 15 nM

Question: Which Papp A→B [2] does the source give for `CCCCc1nc(Cl)c(CO)n1Cc1ccc(-c2ccccc2-c2nn[nH]n2)cc1` [LOSARTAN] here?
Answer: 1.15 ×10⁻⁶ cm/s

Question: And the AUC [4]?
Answer: 12400 ng·h/mL

Question: And the AUC [5]?
Answer: 74800 ng·h/mL

Question: What about the half-life [6] of the same molecule?
Answer: 282 min

Question: What about the half-life [7] of the same molecule?
Answer: 180 min

Question: What about the Cmax [8] of the same molecule?
Answer: 27500 ng/mL

Question: And the Tmax [9]?
Answer: 30 min

Question: What about the bioavailability [10] of the same molecule?
Answer: 60%

Question: With `CCCc1nc2c(C)cc(C)nc2n1Cc1ccc(-c2c(-c3nn[nH]n3)n(C)c(=O)c3ccccc23)cc1` as the molecule, how does the IC50 [1] read?
Answer: > 300 nM

Question: With `CCc1nc2c(C)cc(C)nc2n1Cc1ccc(-c2c(-c3nn[nH]n3)n(C)c(=O)c3ccccc23)cc1` as the molecule, how does the IC50 [1] read?
Answer: > 300 nM

Question: For `CCCc1nc2c(C)cc(C)nc2n1Cc1ccc(C2=C(C(=O)O)C(C)c3ccccc32)cc1` (configuration not stated), which IC50 [1] is on record?
Answer: 99 nM

Question: For `CCCCc1nc2c(C)cc(C)nc2n1Cc1ccc(-c2c(-c3nn[nH]n3)n(C)c(=O)c3ccccc23)cc1`, which IC50 [1] is on record?
Answer: > 300 nM

Question: With `CCCc1nc2c(C)cc(C)nc2n1Cc1ccc(C2=C(C(=O)NS(C)(=O)=O)C(=O)c3ccccc32)cc1` as the molecule, how does the IC50 [1] read?
Answer: 54 nM

Question: For `CCc1nc2c(C)cc(C)nc2n1Cc1ccc(C2=C(C(=O)O)C(=O)c3ccccc32)cc1`, which IC50 [1] is on record?
Answer: 53 nM

Question: For `CCCc1nc2c(C)cc(C)nc2n1Cc1ccc(-c2c(C(=O)O)c(C)nc3ccccc23)cc1`, which IC50 [1] is on record?
Answer: 9 nM

Question: What about the IC50 [3] of the same molecule?
Answer: 13 nM

Question: What about the AUC [4] of the same molecule?
Answer: 500 ng·h/mL

Question: What about the half-life [6] of the same molecule?
Answer: 19.8 min

From ChEMBL document CHEMBL1137307, “Further studies on imidazo[4,5-b]pyridine AT1 angiotensin II receptor antagonists. Effects of the transformation of the 4-phenylquinoline backbone into 4-phenylisoquinolinone or 1-phenylindene scaffolds” (J Med Chem, 2006)
